Measurements: ChEMBL document CHEMBL3112586, “Synthesis of neolignans as microtubule stabilisers” (Bioorg Med Chem, 2014)
Active and inactive are the calls of the source. No cut-off for these calls is given here.

Columns and labels:
Mus musculus [1] = experiment: Toxicity in Swiss albino mouse assessed as change in body weight at 5 mg/kg, po (reference value: 24.5 +/- 0.76 g); type: organism-based; design: dose 5 mg/kg, route oral; settings: in vivo
Mus musculus [2] = experiment: Toxicity in Swiss albino mouse assessed as change in serum protein level at 1000 mg/kg, po (reference value: 1.11 +/- 0.14 mg/ml); type: organism-based; design: dose 1000 mg/kg, route oral; settings: in vivo
Mus musculus [3] = experiment: Toxicity in Swiss albino mouse assessed as change in cholesterol level at 5 mg/kg, po (reference value: 81.64 +/- 4.26 mg/dL); type: organism-based; design: dose 5 mg/kg, route oral; settings: in vivo
Mus musculus [4] = experiment: Toxicity in Swiss albino mouse assessed as change in albumin level at 50 mg/kg, po (reference value: 3.35 +/- 0.51 g/dL); type: organism-based; design: dose 50 mg/kg, route oral; settings: in vivo
MCF7 [5] = experiment: Cell cycle arrest in human MCF7 cells assessed as accumulation at G2 phase at 5 to 30 uM after 24 hrs by propidium iodide staining-based FACS analysis; type: functional
How it was run: (§1)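 MCF-7 in DMEM, 10% FBS, 37 °C, 5% CO2; treated 24 h, harvested, washed cold PBS, resuspended 2 × 10⁶ cells/ml, fixed absolute ethanol, RNase A treated, propidium iodide (50 µg/mL) 30 min room temperature; DNA content by flow cytometry; phase distribution versus untreated control.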

Mus musculus [6] = experiment: Toxicity in Swiss albino mouse assessed as change in WBC count at 50 mg/kg, po (reference value: 14.2 +/- 7.49 X 10^3/mm'3); type: organism-based; design: dose 50 mg/kg, route oral; settings: in vivo
MCF7 [7] = experiment: Cell cycle arrest in human MCF7 cells assessed as accumulation at G2/M phase at 5 to 30 uM after 24 hrs by propidium iodide staining-based FACS analysis; type: functional; how it was run: as §1
Mus musculus [8] = experiment: Toxicity in Swiss albino mouse assessed as change in total haemoglobin level at 5 mg/kg, po (reference value: 11.39 +/- 0.84 g/dL); type: organism-based; design: dose 5 mg/kg, route oral; settings: in vivo
Tubulin (Homo sapiens) [9] = target: T1, Tubulin (Homo sapiens) (UniProt P68371+Q9H4B7+P0DPH7+P68366+Q13509+Q71U36+P04350+Q3ZCM7+P07437+P68363+Q9BQE3+Q6PEY2+Q13885+Q9BVA1+Q9BUF5); experiment: Induction of tubulin polymerization (unknown origin) at 10 to 40 uM measured every min for 1 hr; type: protein-complex assay
How it was run: (§2)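 Tubulin 3 mg/mL in 80 mM PIPES pH 6.9, 2 mM MgCl2, 0.5 mM EGTA, 1 mM GTP, 15% glycerol at 37 °C with test compounds at varied concentrations; turbidity at 340 nm read every min for 1 h; podophyllotoxin inhibitor and paclitaxel stabiliser references, DMSO negative control.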

[10] = Toxicity in po dosed Swiss albino mouse; type: organism-based; settings: in vivo
How it was run: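 Acute oral toxicity per OECD guideline 423. Mice of 20–25 g, 3 male and 3 female per group (n = 6), acclimatised 7 days. Single oral dose of 5, 50, 300 or 1000 mg/kg in DMSO suspended in 0.7% carboxymethyl cellulose; controls got vehicle only. Mortality and clinical signs checked hourly on the dosing day, then daily. On day 7: body weight, haematology, serum biochemistry, necropsy and organ weights.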

Mus musculus [11] = experiment: Toxicity in Swiss albino mouse assessed as change in RBC count at 300 mg/kg, po (reference value: 5.43 +/- 0.27 million/mm'3); type: organism-based; design: dose 300 mg/kg, route oral; settings: in vivo
Mus musculus [12] = experiment: Toxicity in Swiss albino mouse assessed as change in cholesterol level at 1000 mg/kg, po (reference value: 81.64 +/- 4.26 mg/dL); type: organism-based; design: dose 1000 mg/kg, route oral; settings: in vivo
Mus musculus [13] = experiment: Toxicity in Swiss albino mouse assessed as change in RBC count at 50 mg/kg, po (reference value: 5.43 +/- 0.27 million/mm'3); type: organism-based; design: dose 50 mg/kg, route oral; settings: in vivo
Mus musculus [14] = experiment: Toxicity in Swiss albino mouse assessed as change in WBC count at 5 mg/kg, po (reference value: 14.2 +/- 7.49 X 10^3/mm'3); type: organism-based; design: dose 5 mg/kg, route oral; settings: in vivo
Mus musculus [15] = experiment: Toxicity in Swiss albino mouse assessed as change in triglyceride level at 1000 mg/kg, po (reference value: 121.45 +/- 24.02 mg/dL); type: organism-based; design: dose 1000 mg/kg, route oral; settings: in vivo
Mus musculus [16] = experiment: Toxicity in Swiss albino mouse assessed as change in creatinine level at 300 mg/kg, po (reference value: 0.63 +/- 0.18 mg/dL); type: organism-based; design: dose 300 mg/kg, route oral; settings: in vivo
Mus musculus [17] = experiment: Toxicity in Swiss albino mouse assessed as change in SGOT level at 5 mg/kg, po (reference value: 25.27 +/- 1.32 U/L); type: organism-based; design: dose 5 mg/kg, route oral; settings: in vivo
Mus musculus [18] = experiment: Toxicity in Swiss albino mouse assessed as change in serum protein level at 50 mg/kg, po (reference value: 1.11 +/- 0.14 mg/ml); type: organism-based; design: dose 50 mg/kg, route oral; settings: in vivo
Mus musculus [19] = experiment: Toxicity in Swiss albino mouse assessed as absolute kidney weight at 5 to 1000 mg/kg, po relative to control; type: organism-based; design: dose 5-1000 mg/kg, route oral; settings: in vivo
Mus musculus [20] = experiment: Toxicity in Swiss albino mouse assessed as change in RBC count at 5 mg/kg, po (reference value: 5.43 +/- 0.27 million/mm'3); type: organism-based; design: dose 5 mg/kg, route oral; settings: in vivo
Mus musculus [21] = experiment: Toxicity in Swiss albino mouse assessed as change in body weight at 300 mg/kg, po (reference value: 24.5 +/- 0.76 g); type: organism-based; design: dose 300 mg/kg, route oral; settings: in vivo
MDA-MB-231 [22] = experiment: Cell cycle arrest in human MDA-MB-231 cells at 5 to 30 uM after 24 hrs by propidium iodide staining-based FACS analysis; type: functional
How it was run: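 MDA-MB-231 grown in DMEM with 10% FBS at 37 °C, 5% CO2; 24 h treatment, then cold-PBS wash, 2 × 10⁶ cells/ml, absolute-ethanol fixation, RNase A, propidium iodide 50 µg/mL for 30 min at room temperature; flow cytometric DNA content, sub-diploid fraction scored.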

Mus musculus [23] = experiment: Toxicity in Swiss albino mouse assessed as change in ALKP level at 5 mg/kg, po (reference value: 218.67 +/- 12.43 U/L); type: organism-based; design: dose 5 mg/kg, route oral; settings: in vivo
Mus musculus [24] = experiment: Toxicity in Swiss albino mouse assessed as absolute liver weight at 5 to 1000 mg/kg, po relative to control; type: organism-based; design: dose 5-1000 mg/kg, route oral; settings: in vivo
MDA-MB-231 [25] = experiment: Cytotoxicity against human MDA-MB-231 cells after 24 hrs by MTT assay; type: functional, cell-based; settings: MDA-MB-231, 24 h
How it was run: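 Cells in DMEM, 10% FBS, 37 °C, 5% CO2, plated and incubated 24 h; compounds diluted in phenol-red-free DMEM with 0.5% FBS, vehicle control; after exposure, MTT (5 mg/mL stock) added 3 h, formazan dissolved in DMSO, absorbance 570 nm; IC50 derived; podophyllotoxin and tamoxifen positive controls.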

Mus musculus [26] = experiment: Toxicity in Swiss albino mouse assessed as absolute spleen weight at 5 to 1000 mg/kg, po relative to control; type: organism-based; design: dose 5-1000 mg/kg, route oral; settings: in vivo
Mus musculus [27] = experiment: Toxicity in Swiss albino mouse assessed as change in total haemoglobin level at 300 mg/kg, po (reference value: 11.39 +/- 0.84 g/dL); type: organism-based; design: dose 300 mg/kg, route oral; settings: in vivo
Mus musculus [28] = experiment: Toxicity in Swiss albino mouse assessed as change in creatinine level at 1000 mg/kg, po (reference value: 0.63 +/- 0.18 mg/dL); type: organism-based; design: dose 1000 mg/kg, route oral; settings: in vivo
Mus musculus [29] = experiment: Toxicity in Swiss albino mouse assessed as change in basophil count at 5 to 1000 mg/kg, po relative to control; type: organism-based; design: dose 5-1000 mg/kg, route oral; settings: in vivo
Tubulin (Homo sapiens) [30] = target: T1, Tubulin (Homo sapiens); experiment: Induction of tubulin polymerization (unknown origin) at 10 to 40 uM measured every min for 1 hr in presence of PDT; type: protein-complex assay; how it was run: as §2

SMILES: CCOC(=O)/C=C/c1ccc(O)c(/C(=C/c2ccc(O)cc2)C(=O)OCC)c1
- Activity (Mus musculus [1]): 24.33 g
- Activity (Mus musculus [2]): 1.02 mg/mL
- Activity (Mus musculus [3]): 75.94 mg/dL
- Activity (Mus musculus [4]): 2.76 g/dL
- Activity (MCF7 [5]): Active
- Activity (Mus musculus [6]): 14.7 ×10³ /mm3
- Activity (MCF7 [7]): Active
- Activity (Mus musculus [8]): 12.35 g/dL
- Activity (Tubulin (Homo sapiens) [9]): Active
- MTD [10]: 300 mg/kg
- Activity (Mus musculus [11]): 5.11 million/mm3
- Activity (Mus musculus [12]): 60.3 mg/dL
- Activity (Mus musculus [13]): 5.58 million/mm3
- Activity (Mus musculus [14]): 14.6 ×10³ /mm3
- Activity (Mus musculus [15]): 156.83 mg/dL
- Activity (Mus musculus [16]): 0.79 mg/dL
- Activity (Mus musculus [17]): 27.67 U/L
- Activity (Mus musculus [18]): 0.94 mg/mL
- Activity (Mus musculus [19]): Non-toxic
- Activity (Mus musculus [20]): 5.99 million/mm3
- Activity (Mus musculus [21]): 25 g
- Activity (MDA-MB-231 [22]): inactive
- Activity (Mus musculus [23]): 227.47 U/L
- Activity (Mus musculus [24]): Non-toxic
- IC50 (MDA-MB-231 [25]): 15 µM
- Activity (Mus musculus [26]): Non-toxic
- Activity (Mus musculus [27]): 10.83 g/dL
- Activity (Mus musculus [28]): 1.87 mg/dL
- Activity (Mus musculus [29]): Non-toxic
- Activity (Tubulin (Homo sapiens) [30]): inactive
